Variants at the floor of the assay were thinned out.
B1: tRNA (parent)
chain: GUUCCGUUGGCGUAAUGGUAACGCGUCUCCCUCCUAAGGAGAAGACUGCGGGUUCGAGUCCCGUACGGAACG

Variants of: B1
Test: yeast fitness relative to wild type (ratio to wild type); higher = fitter; tRNA-Arg(CCU), competitive growth, 37 C, YPD
Method in brief: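 A pool of Saccharomyces cerevisiae strains, each with a tRNA-Arg(CCU) gene variant at the native genomic locus, was competed in YPD at 37°C for 24 hours across six parallel replicates. The variants had been chemically synthesised at a 3% per-site mutation rate over 69 sites, and gene amplicons before and after competition were read by 100-nucleotide paired-end sequencing. Darwinian fitness relative to wild type rested on changes in genotype frequencies. Genotypes required ≥ 100 starting reads, and estimates < 0.5 were set to 0.5.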

Q: Which yeast fitness does the source give for GCUCCGUUUGCGUAAUGGUAACGCGUCUCCCUCCUAAGGAGAAGACUGCGGGUUCGAGUCGCGUACGGAACG [U2C G9U C61G] here?
A: The yeast fitness was no more than 0.5.

Q: With GCUCCGUUGGCGUAAUAGUAACGCGUCUCCCUCCUAAGGAGACGACUGUGGGUACCAGUCCCGUUCGGACCG [U2C G17A A43C C49U U54A G56C A65U A70C] as the variant, how does the yeast fitness read?
A: Its yeast fitness is no more than 0.5.

Q: With GCUCCGUUGGCGUAAUGCUAACCCGUCUCCCUUCUAAGAAGAUGACUGCGGGUUCGAGUCCACUACGGAACG [U2C G18C G23C C33U G39A A43U C62A G63C] as the variant, how does the yeast fitness read?
A: The yeast fitness was 0.851.

Q: With GCUCCGUUGGCGUAAUGGUAACACGUCUCCCUCCUAAAGAGAAGACUGCGGGUUCCAGUCUCGUACAGAACG [U2C G23A G38A G56C C61U G67A] as the variant, how does the yeast fitness read?
A: Its yeast fitness is no more than 0.5.

Q: Which yeast fitness does the source give for GCUCCGUUGGCGUAAUGGUAACGCGUCUCCCUCCUAAGGAGAAAACUGCGGGUUCGAGUCCCGUACGGACCG [U2C G44A A70C] here?
A: The yeast fitness was 0.884.

Q: Which yeast fitness does the source give for GCUCCGUUGGCGUAAUGGUAACGCGUCUCCCUCCUAAGGAGAAGACUGCGGGUUCGAGUACCGUAUGGAACG [U2C C60A C66U] here?
A: Its yeast fitness is 0.576.

Q: For GCUCCGUUGGCGUAAUGGUAACGCAUCUCCCUCCUAAGGAGUAGACUGCGGGUUCGAGUCCCGUCCUGAACG [U2C G25A A42U A65C G67U], which yeast fitness is on record?
A: Its yeast fitness is 0.578.

Q: For GCUCCGUUGGCAUAAUGGUAACGAGUCACCCUCCUAAGGAGCAGACGGGGGGUUCGAGUCCCGUACGGAACG [U2C G12A C24A U28A A42C U47G C49G], which yeast fitness is on record?
A: The yeast fitness was 0.582.

Q: With GCUCCGUUGGCGUAAUGGUAACGCGUCUCCCUCCUAAGGAGAAAAUUGCGGGUUCGAGUCCCGUACGGCACG [U2C G44A C46U A69C] as the variant, how does the yeast fitness read?
A: Its yeast fitness is 0.784.

Q: For GCUCCGUUGCCGUAAUGGUAGCGCGUCUCCCUCCUAAGGAGAAGACUGCGGGUUCGAGUCCCGUACGGAACG [U2C G10C A21G], which yeast fitness is on record?
A: The yeast fitness was no more than 0.5.

Q: With GCUCCGUUGGCGUAAUAGUAACGCGUCUCCCUCCUACGGAGAAGACUGCGGGUUCGAGUCCCGUACGGAACG [U2C G17A A37C] as the variant, how does the yeast fitness read?
A: Its yeast fitness is 0.791.

Q: For GCACCGUUGGCGUCAUGGUAACGCGUCUCUCUCCUAAGGUGAAGACUGUGGGUUCGAGUCCCGUACGGAACG [U2C U3A A14C C30U A40U C49U], which yeast fitness is on record?
A: Its yeast fitness is no more than 0.5.

Q: For GCUCCGUUGGCGUAAUGGUAACCCGUCUCCCUCCUAAGGAGAAGACUGCGGGUUGGAGUCCCGUACGGUACG [U2C G23C C55G A69U], which yeast fitness is on record?
A: Its yeast fitness is no more than 0.5.

Q: For GCUCCGUUGGCGUAAUGGUAACGCGUCUCCCUCCUAAGUAGAAGACUGCGGGUUCGAGUCCCGUACGGAACG [U2C G39U], which yeast fitness is on record?
A: Its yeast fitness is 0.819.

Q: With GCUCCCUUGGCGUAAUGGUAACGCGUCUCCCUCCUAAGGAGAAGACUGCGGGUUCGAGUCCCGUACGGAACG [U2C G6C] as the variant, how does the yeast fitness read?
A: The yeast fitness was 0.861.

Q: For GCUCCAUUGGCGUAAUGGUAACGCGUCUCCCUCCUAAGGAGCAGACUGCGGGUUCGAGUCCCGUAUGGAACG [U2C G6A A42C C66U], which yeast fitness is on record?
A: Its yeast fitness is no more than 0.5.

Q: Which yeast fitness does the source give for GCUCCGUUGGCAUAAUGCUAACGCGUCUCCCUUCUAAGGAGAAGACUGCGGGUUUGAGUCCCGUACGGAACG [U2C G12A G18C C33U C55U] here?
A: The yeast fitness was no more than 0.5.

Q: With GCUCCGUUGCCGUAAUGGUAACGAGUCUCCUUCCUCAGGAGACGACUGCGGGUUAGAGUCCCGUACGGAACG [U2C G10C C24A C31U A36C A43C C55A] as the variant, how does the yeast fitness read?
A: Its yeast fitness is 0.546.

Q: Which yeast fitness does the source give for GCUCCGUUGGCCUGAUGGUAACGCGUCUUCCUCCUAAGGAGAAGACUGCGGGUUCGAGGCCCCUACGGAACG [U2C G12C A14G C29U U59G G63C] here?
A: Its yeast fitness is no more than 0.5.

Q: Which yeast fitness does the source give for GCUCCGUUGGCGUAAUGGUAACGCGUCUCCCUCCUAAGGAGAACACUGCGGGUUCGAGUCCCGUACGGAACG [U2C G44C] here?
A: Its yeast fitness is 0.846.

Q: For GCUCCGUUGGCGUAAUGGUAACGCGUCUCCCUCCUAAGGAGAAAACUGCGGGUUCGAGUCCCGUACGGAACG [U2C G44A], which yeast fitness is on record?
A: The yeast fitness was 0.86.

Q: With GCUCCGUUGGCGUAAUGGUAACGCGUCUCCCUCCUAAGGAGAAGACUGCAGGUACGAGUCCCGUACAGAACG [U2C G50A U54A G67A] as the variant, how does the yeast fitness read?
A: Its yeast fitness is no more than 0.5.

Q: For GCUCCGUUGGCGUAAUGAUAACGCAUCUCCCUCCUAAGGAGAAGACUGCGGGUUCGAGUCCCGUAUGGAACG [U2C G18A G25A C66U], which yeast fitness is on record?
A: The yeast fitness was no more than 0.5.

Q: For GCUCCGUUGGCGUAAUGGUAACGCAUCUCCCUCCUAAGGAGUAGACUGCGGGUUGGAGUCCCGUACGGAACG [U2C G25A A42U C55G], which yeast fitness is on record?
A: Its yeast fitness is no more than 0.5.

Q: For GCUCCGUUGGCAUAAUGGUAACGCGUCUCCCUCCUUAGGAGAAGACUGCGGGUUCGAGUCCGGUACGGAACG [U2C G12A A36U C62G], which yeast fitness is on record?
A: The yeast fitness was no more than 0.5.

Q: For GCUCCGUUGGCGUAAUGGUAACGCGUCUCCCUCCUAAGGAGAAGACUACGGGUUCGAGUCCCGUACGGAACG [U2C G48A], which yeast fitness is on record?
A: The yeast fitness was 0.928.

Q: For GCUCCGUUGCCGUAAUGGUAACGCGUCUCCCUCCUAAGGCGAAGACUGCGGCUUCGAGUCCCGUACAGAACG [U2C G10C A40C G52C G67A], which yeast fitness is on record?
A: Its yeast fitness is no more than 0.5.

Q: With GCUCCGUUGGCGUAAUGGUAACGCGUCUCCCUCCUAAGGAGAAGACUGCGGGUUCGAGUCCCGUACUGAACG [U2C G67U] as the variant, how does the yeast fitness read?
A: The yeast fitness was 0.81.

Q: Which yeast fitness does the source give for GCACCGUUGGCGUAAUGGUAACGCGUCUCCGUCCAAAGGAGAAGACUGCGGGUUCGAGUCCCGUACGGAACG [U2C U3A C31G U35A] here?
A: The yeast fitness was no more than 0.5.

Q: For GCUCCGUUGGCGUAAUGGUAACGCGUCUCCCUCCUAAGGAGAAGACUGCGGGUUCGAGUCUCGUGCGGAACG [U2C C61U A65G], which yeast fitness is on record?
A: The yeast fitness was 0.711.

Q: Which yeast fitness does the source give for GCUCCGUUGGCGUAAUGGUAACGCGUCUCCCUCCUAAGGAGAAGACUGCGGCUUCGAGUCCCGUACGGAACG [U2C G52C] here?
A: Its yeast fitness is 0.661.

Q: For GCUCCGUUGGCGUAAUGGUAACGCGUCUCCCUCCUAAGGAGAAGACUGCCGGUUCGAGUGCCGUACGGAACG [U2C G50C C60G], which yeast fitness is on record?
A: The yeast fitness was no more than 0.5.

Q: For GCUCCGUUGGCGUAAUGGUAACGCGUCUCCCUCCUAAGGAGAAGACUGCGGGUUCGAGUCGCGUUCGGAACG [U2C C61G A65U], which yeast fitness is on record?
A: Its yeast fitness is 0.547.

Q: For GCUCCGUUGCUGUAAUGGUAACGCGUCUCCCUCAUACGGAGAAGACUGCGGGUUCGAGUACCGUACCGAACG [U2C G10C C11U C34A A37C C60A G67C], which yeast fitness is on record?
A: The yeast fitness was 0.7.

Q: Which yeast fitness does the source give for GCUCCGUUGGCGUAAUGGUAACAUGUCUCCCUCCUAAGGAGAAGUCUGCGGGUUCGAGUACCGUACGGAACG [U2C G23A C24U A45U C60A] here?
A: Its yeast fitness is 0.61.

Q: For GCUCCGUUGGCGUAAUGGUAACGCGUCUCCCUCCUAAGGAGAAGACUCUGGGCUCGAGUCCCGUACGGAACG [U2C G48C C49U U53C], which yeast fitness is on record?
A: Its yeast fitness is no more than 0.5.

Q: For GCUCCGUUGGCGUAAUGCUAGCGCGUCUCCCUCCUAAGGAGAAGACUGCGGGUUCGAGUCCCGUACGGAACG [U2C G18C A21G], which yeast fitness is on record?
A: The yeast fitness was 0.569.

— the RNAGym collection of RNA variant scans (doi:10.1126/science.aae0568)
